The source made the active and inactive calls. No cut-off for these calls is given here.

The text below walks through data of ChEMBL document CHEMBL1154211, “Curcumin inhibits ACTH- and angiotensin II-stimulated cortisol secretion and Ca(v)3.2 current” (J Nat Prod, 2009).

Experiment [1] in a line: Inhibition of ACTH-stimulated cortisol secretion in bovine AZF cells at 10 uM after 0.5 hrs by EIA. To be noted: Bos taurus. Type of experiment: functional. In short, it runs like this:
(§1)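 AZF cells were taken from steer adrenals and plated 24 h on fibronectin in serum-containing DMEM/F12 with antioxidants, then moved to serum-free supplemented DMEM/F12. They were exposed to ACTH(1–24) ± curcumin (1–20 µM) for 0.5, 2 or 24 h. Collected media were assayed for cortisol by EIA, in duplicate from duplicate samples, as mean ± SEM.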

Experiment [2] in a line: Inhibition of 8CPT-cAMP-induced cortisol secretion in bovine AZF cells at 10 uM after 24 hrs by EIA. Type of experiment: functional. To be noted: Bos taurus. In short, it runs like this: (§2)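 Bovine adrenal zona fasciculata cells from 2–3-yr steers were plated on fibronectin-coated dishes in DMEM/F12 with 10% FBS and antioxidants for 24 h. They were then switched to serum-free DMEM/F12 with BSA, ascorbate, tocopherol, insulin and transferrin, and treated with 250 µM 8CPT-cAMP ± curcumin (1–20 µM). Medium cortisol was measured by EIA in duplicate from duplicate samples, as mean ± SEM.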

Experiment [3] in a line: Inhibition of 8CPT-cAMP-induced cortisol secretion in bovine AZF cells at 10 uM after 1 hr by EIA. To be noted: Bos taurus. Type of experiment: functional. In short, it runs like this: as §2
Experiment [4] concerns AZF. In words: Inhibition of Cav3.2 channel in bovine AZF cells at 5 uM by cell patch clamp assay. In kind it is cell-based. The settings on record: Bos taurus. In short, it runs like this: (§3)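 Whole-cell T-type Ca2+ currents were recorded from bovine AZF cells 2–12 h after plating (10–15 pF, <15 µm). The pipette held CsCl/BAPTA/MgATP at pH 7.2, and the bath held TEA-Cl with 20 mM Ca2+ at pH 7.4. Current was recorded in standard saline, then the cell was superfused with 5, 10 or 20 µM curcumin, and % inhibition of current amplitude was measured (n = 4–6).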

In experiment [5] the test system is AZF. In words: Inhibition of Cav3.2 channel in bovine AZF cells at 20 uM by cell patch clamp assay. In kind it is cell-based. The settings on record: Bos taurus. The method, boiled down: as §3
A short description of experiment [6]: Inhibition of ACTH-induced CYP11a1 mRNA expression in bovine AZF cells at 10 uM after 24 hrs using [alpha32P]dCTP labeled probes by Northern blot analysis. In kind it is functional. To be noted: Bos taurus. In short, it runs like this: (§4)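 Steer AZF cells ((5–8) × 10^6 per dish, fibronectin-coated) were plated 24 h with serum, then held in serum-free supplemented DMEM/F12. They were preincubated 10 min with curcumin (10 µM), then given 2 nM ACTH for 24 h. Total RNA (10 µg/lane) was run on a denaturing gel and Northern blotted with bovine CYP11a1 or StAR probes. Bands were quantified by phosphorimaging as % control, with 18S rRNA as loading reference and ≥2 experiments.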

The test system of experiment [7] is AZF. Briefly: Inhibition of Cav3.2 channel in bovine AZF cells at 10 uM by cell patch clamp assay. The settings on record: Bos taurus. Type of experiment: cell-based. In short, it runs like this: as §3
Experiment [8] can be described thus: Inhibition of ACTH-stimulated cortisol secretion in bovine AZF cells after 3 hrs by EIA. In kind it is functional, Bos taurus.
A short description of experiment [9]: Inhibition of ACTH-induced StAR mRNA expression in bovine AZF cells at 10 uM after 24 hrs using [alpha32P]dCTP labeled probes by Northern blot analysis. The settings on record: Bos taurus. In kind it is functional. The method, boiled down:
as §4

Experiment [10] is described as follows: Inhibition of Ang2-stimulated cortisol secretion in bovine AZF cells at 20 uM after 2 hrs by EIA. To be noted: Bos taurus.
Experiment [11] has as its system AZF. In words: Inhibition of 8CPT-cAMP-induced cortisol secretion in bovine AZF cells at 1 to 20 uM after 1 hr by EIA. Type of experiment: functional, cell-based. To be noted: Bos taurus. The method, boiled down: as §2
Experiment [12] can be described thus: Inhibition of ACTH-stimulated cortisol secretion in bovine AZF cells at 10 uM after 2 hrs by EIA. In kind it is functional. The settings on record: Bos taurus. The method, boiled down:
as §1

Experiment [13] is described as follows: Induction of cortisol secretion in bovine AZF cells at 20 uM after 0.5 to 24 hrs by EIA relative to control. In kind it is functional, Bos taurus. In short, it runs like this: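 AZF cells from adrenal glands of 2–3 yr steers were plated 24 h on fibronectin in DMEM/F12 with 10% FBS, tocopherol, selenite and ascorbate. Medium was then switched to serum-free DMEM/F12 with BSA, ascorbate, tocopherol, insulin and transferrin, with or without compound, at 37 °C. Media were collected at 0.5, 2 and 24 h, and cortisol was measured by EIA (duplicates of duplicate samples, mean ± SEM).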

A short description of experiment [14]: Inhibition of ACTH-stimulated cortisol secretion in bovine AZF cells at 10 uM after 2 4 hrs by EIA. The settings on record: Bos taurus. Type of experiment: functional. In short, it runs like this: as §1
Experiment [15] has as its target T1, Potassium channel subfamily K member 2 (Bos taurus, UniProt Q8HY88).
T1 sequence (Q8HY88 whole entry): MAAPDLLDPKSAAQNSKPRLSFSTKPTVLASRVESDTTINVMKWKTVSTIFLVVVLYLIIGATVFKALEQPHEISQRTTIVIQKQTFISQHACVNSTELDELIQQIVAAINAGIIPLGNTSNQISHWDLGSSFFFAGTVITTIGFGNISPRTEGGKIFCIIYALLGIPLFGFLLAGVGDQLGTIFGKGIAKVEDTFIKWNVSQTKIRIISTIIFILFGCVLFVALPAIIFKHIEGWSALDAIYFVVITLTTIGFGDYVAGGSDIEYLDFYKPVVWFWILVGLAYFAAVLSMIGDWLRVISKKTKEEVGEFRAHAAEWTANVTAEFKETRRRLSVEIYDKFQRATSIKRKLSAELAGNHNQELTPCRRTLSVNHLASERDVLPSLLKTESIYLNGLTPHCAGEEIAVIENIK
In words: Inhibition of TREK-1 K(+) channel in bovine AZF cells. Type of experiment: cell-based.

Experiment [16] deals with AZF. In words: Inhibition of ACTH-stimulated cortisol secretion in bovine AZF cells at 1 to 20 uM after 0.5 hrs by EIA. Type of experiment: functional, cell-based. The settings on record: Bos taurus. In short, it runs like this: as §1
Experiment [17] is described as follows: Inhibition of ACTH-stimulated cortisol secretion in bovine AZF cells after 24 hrs by EIA. In kind it is functional, Bos taurus.

As for `COc1cc(/C=C/C(=O)CC(=O)/C=C/c2ccc(O)c(OC)c2)ccc1O` [CURCUMIN], the inhibition at 10 µM stood at 81.1% in experiment [1]; 96.8% in experiment [2]; 92.9% in experiment [3]; 59% in experiment [6]; 99% in [9]; 92.4% in experiment [12]. The compound further returned an inhibition at 10 µM in experiment [14] of 91%. For the same compound, the inhibition in the experiment with AZF [4] came to 31.9%; in the experiment with AZF [5], 53.3%; in the experiment with AZF [7] it was 41%. Also, the “inhibition (INH)” value in experiment [8] amounted to 89%; in experiment [17] it was 92%. For the same compound, in [10], the inhibition at 20 µM amounted to 94.5%. Also, the inhibition result with AZF [11] and in the experiment with AZF [16] was “Active” in each case. Moreover, the “fold change (FC)” value in [13] came to 2. The IC50 in [15] turned out to be 930 nM.
